Results on 98 compounds are retold here after ChEMBL document CHEMBL4513216, “Probing the Open Global Health Chemical Diversity Library for Multistage-Active Starting Points for Next-Generation Antimalarials” (ACS Infect Dis, 2020).

This series is described as follows: Toxicity liver stage against HepG2, at 10uM. The series is classed as cell-based. Details: test concentration 10 uM, cell line HepG2-A16-CD81EGFP. The settings on record: human, HepG2-A16-CD81EGFP cells; read-out: INHIBITION
In outline: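 Uninfected HepG2-A16-CD81EGFP cells, 3 × 10^3 per well, 1536-well, plated on prespotted compound at 10 μM final, parasite-free screening media added to match infected plates; puromycin 10 μM positive, DMSO 0.5% negative; run in parallel with 48 h PbLuc assay at 37 °C, 5% CO2; viability by CellTiter-Glo luminescence, normalized to controls.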
As for `CCCC(C)NC1CCN(c2ccc(-n3ccnc3C)cc2)CC1` (stereo not drawn), the cytotoxicity at 10 µM is -3.67%.

Consider `CCN1CCN(c2ccc(F)cc2C(C)NCc2nc(C)no2)CC1` (stereo not drawn), for which the cytotoxicity at 10 µM was -17.9%.

Regarding `CNC(=O)[C@H]1C[C@@H]2CCN(c3nnc(C)s3)C[C@@H]2O1`, the cytotoxicity at 10 µM is -75.7%.

For the compound `CC(C)N1CCO[C@H]2CN(C(=O)c3ccncc3F)C[C@H]21`, the cytotoxicity at 10 µM is -146%.

For `Cc1cc(C(=O)N2CCCC(c3cc(C(F)(F)F)[nH]n3)C2)on1` (stereo not drawn), the cytotoxicity at 10 µM stood at 10.5%.

Take `Cc1cnn(CCC(=O)N2CCCC(c3ccn[nH]3)C2)c1` (stereo not drawn): the cytotoxicity at 10 µM is -8.25%.

Regarding `CCc1cc(NCCCOC2CCN(C)CC2)ncn1`, the cytotoxicity at 10 µM is -8.34%.

In the case of `Cc1cc(C2CCCN(C(=O)c3cccnc3)C2)ccn1` (stereo not drawn), the cytotoxicity at 10 µM is -21.3%.

`O=C(O)c1cc(-c2cncnc2)cc(S(=O)(=O)N2CCCCCC2)c1`: the cytotoxicity at 10 µM turned out to be 5.38%.

As to `Cc1ccc(NC(=O)Nc2c(O)c3ccccc3oc2=O)cc1C`, the cytotoxicity at 10 µM amounted to 5.89%.

Regarding `Cc1nn(C)c(Cl)c1C1CCCN1C(=O)c1ccc2c(c1)COC2` (stereo not drawn), the cytotoxicity at 10 µM is -16.1%.

For the compound `CC(NC(=O)NCc1cc(Br)cs1)c1ccccn1` (stereo not drawn), the cytotoxicity at 10 µM was -17.6%.

As to `CC1CN(Cc2cccc(CNC3CCCC3)c2)CCO1` (stereo not drawn), the cytotoxicity at 10 µM came out at 3.06%.

Consider `CC(=O)N(Cc1ncc(C(C)C)o1)C1CCN(Cc2cc(C)on2)C1` (stereo not drawn), for which the cytotoxicity at 10 µM was -6.78%.

With `Cc1nn(C)c(N(C)C)c1CNCc1ccccc1Cn1ccnc1`, the cytotoxicity at 10 µM is -15.3%.

Regarding `Cn1cc(NC(=O)Nc2cccc3cccnc23)ccc1=O`, the cytotoxicity at 10 µM was -9.22%.

As for `O=c1c(CN2CCCCC2)coc2ccc(Cl)cc12`, the cytotoxicity at 10 µM was -2.56%.

On to `Cn1nc(C(=O)N2CCCCCC2)cc1NC(=O)c1ccccc1`, for which the cytotoxicity at 10 µM is -0.942%.

Take `CCNc1cc2c(nn1)CCN(C(=O)c1c(C)noc1C)C2`: the cytotoxicity at 10 µM was -5.76%.

On to `Cc1cnc(N2CCC3(CCCCN3C)C2)nc1` (stereo not drawn), for which the cytotoxicity at 10 µM stood at 3.29%.

`Cc1nc(CN2CCc3ncnc(C4CC4)c3CC2)cs1`: the cytotoxicity at 10 µM is -81.9%.

As for `Cn1c(C(=O)NC2CCCC2)nc2c1CCN(Cc1ccccc1)C2`, the cytotoxicity at 10 µM worked out at 10.3%.

As for `O=C(C1CCCCC1)N1CCO[C@@H]2CNC[C@@H]21`, the cytotoxicity at 10 µM worked out at 8.82%.

With `NC(=O)c1cc2c(nc1N)CCN(C(=O)C1CCCCC1)C2`, the cytotoxicity at 10 µM is -21.8%.

As to `CCNC(=O)NCc1nn(CCN2CCCC2)c(=O)c2ccccc12`, the cytotoxicity at 10 µM is -3.85%.

With `Cc1noc([C@H]2C[C@@H]3CCN(C(=O)N(C)C)C[C@H]3O2)n1`, the cytotoxicity at 10 µM amounted to 2.8%.

Take `CCNCCOc1ccc(-c2cc(N)nc3[nH]ccc23)cc1`: the cytotoxicity at 10 µM is 24.3%.

For `CC(C)Oc1ncccc1CNC(=O)Nc1ccccn1`, the cytotoxicity at 10 µM was -9.41%.

Turning to `CCCn1ncc2c(C(=O)Nc3cnn(CC)c3C)cc(C3CC3)nc21`, the cytotoxicity at 10 µM is -0.842%.

As to `Cn1nc(CC(C)(C)C)cc1NC(=O)c1ccc(CNC(N)=O)cc1`, the cytotoxicity at 10 µM was -1.78%.

For the compound `c1ccc(CN2CCc3ncnc(-c4ccncc4)c3CC2)nc1`, the cytotoxicity at 10 µM is -73.1%.

With `O=C(CCn1ccccc1=O)Nc1ccc(C(=O)O)cc1`, the cytotoxicity at 10 µM was 4.74%.

On to `CC(C)c1nnc2n1CCN(c1nn3cc(C(C)(C)C)nc3s1)C2`, for which the cytotoxicity at 10 µM was found to be 7.44%.

`CN(C)c1ccc(NC(=O)N2CCCCC2c2ncc[nH]2)cn1` (stereo not drawn): the cytotoxicity at 10 µM was -1.78%.

`CN(Cc1nnc(C2CC2)n1C)C1CCN(CCc2ccccc2)C1` (stereo not drawn): the cytotoxicity at 10 µM turned out to be 2.03%.

On to `CN(C)C(=O)CN1CCCC12CCCN(c1ncc(F)cn1)C2` (stereo not drawn), for which the cytotoxicity at 10 µM was -2.51%.

Turning to `O=C(NCCO)Nc1ccc(Br)c(F)c1`, the cytotoxicity at 10 µM was 1.92%.

For `CC(NC(=O)NCC(C)(C)O)c1ccc(-c2ccncc2)cc1` (stereo not drawn), the cytotoxicity at 10 µM amounted to 7.15%.

With `Cc1cnn(CC(C)NCC(=O)NC2CCOCC2)c1` (stereo not drawn), the cytotoxicity at 10 µM worked out at 15.6%.

Take `Cc1nc(C)n(CC2CN(Cc3cscn3)CCO2)n1` (stereo not drawn): the cytotoxicity at 10 µM is -4.22%.

On to `CC(=O)N(CCc1ccccc1)CC(=O)Nc1ccccc1C#N`, for which the cytotoxicity at 10 µM amounted to 6.59%.

As to `Cn1nc(C2CCCN(C(=O)Cc3ccsc3)C2)c2nccnc21` (stereo not drawn), the cytotoxicity at 10 µM was 4.68%.

For the compound `CCc1c(NCc2ccc(F)cc2)cnn1CC(C)C`, the cytotoxicity at 10 µM came to 3.66%.

On to `CN(CC(N)=O)S(=O)(=O)c1ccc(F)cc1Cl`, for which the cytotoxicity at 10 µM was -11.9%.

Regarding `COc1cccc(N2CCN(C(=O)c3noc4c3CCCC4)CC2)c1`, the cytotoxicity at 10 µM worked out at 11.7%.

With `CC(=O)OCc1ccc(CN2CCCCCC2c2cc(C)no2)o1` (stereo not drawn), the cytotoxicity at 10 µM is -13.1%.

For the compound `COc1cccc(CNC[C@H]2COCc3nc4cccnc4n32)n1`, the cytotoxicity at 10 µM is -1.57%.

For the compound `N#Cc1cccc(NS(=O)(=O)c2ccc(C(=O)O)cc2F)c1`, the cytotoxicity at 10 µM is -3.67%.

Take `Cc1cc(C)c(C#N)c(N2CCC(Cc3ccccc3)CC2)n1`: the cytotoxicity at 10 µM is -11.8%.

Regarding `CCn1nc(C)c(CCNC(=O)c2cccc(NCC(=O)O)c2)c1C`, the cytotoxicity at 10 µM was 15.2%.

On to `COc1ccc(/C=C/CN2CCC3(C2)CN(C)C(=O)O3)cc1` (stereo not drawn), for which the cytotoxicity at 10 µM amounted to 0.313%.

As for `O=C(NC1CCN(c2ncccc2F)C1)c1cccc(-n2ccnc2)c1` (stereo not drawn), the cytotoxicity at 10 µM came out at 9.49%.

As to `Fc1ccc(C(CNc2ccncn2)N2CCCCC2)cc1` (stereo not drawn), the cytotoxicity at 10 µM is -1.88%.

For `Cn1cc(CNC2CCc3c(ccc(=O)n3Cc3ccncc3)C2)cn1` (stereo not drawn), the cytotoxicity at 10 µM is -102%.

Turning to `Cc1ccccc1CSc1ncccc1C(=O)N(C)C`, the cytotoxicity at 10 µM is -7.24%.

For the compound `CCN(CC)c1ccc(NS(=O)(=O)c2cnn(CC)c2)cn1`, the cytotoxicity at 10 µM was 3.07%.

For the compound `O=C1CC(c2ccsc2)c2sc(C(=O)O)c(-c3ccccc3)c2N1` (stereo not drawn), the cytotoxicity at 10 µM was determined as 15.2%.

`Cc1cc(CN(C)C(=O)C(c2ccccc2)N2CCSCC2)no1` (stereo not drawn): the cytotoxicity at 10 µM was -1.49%.

As to `CC(C)(C)c1nc(CN(Cc2cccs2)C2CCS(=O)(=O)C2)no1` (stereo not drawn), the cytotoxicity at 10 µM was -3.63%.

As for `CCS(=O)(=O)N1Cc2nccn2CC(Cn2cccn2)C1` (stereo not drawn), the cytotoxicity at 10 µM amounted to 10.7%.

For the compound `COc1ccc(-c2nonc2N)cc1`, the cytotoxicity at 10 µM was -7.97%.

Consider `O=C(CCC1CCN(C(=O)c2csnn2)CC1)NCc1cccc(Cl)c1`, for which the cytotoxicity at 10 µM is -4.55%.

In the case of `CNC(=O)CN1CCC12CCN(C(=O)Cc1ccccc1)C2` (stereo not drawn), the cytotoxicity at 10 µM was -75.4%.

`Cc1cc(C)c(C(=O)N2CCOC(c3cccs3)C2)c(=O)[nH]1` (stereo not drawn): the cytotoxicity at 10 µM is -1.29%.

As to `Cc1cccn2c(CNC(C)CO)cnc12` (stereo not drawn), the cytotoxicity at 10 µM is -2.78%.

Consider `CC(C(=O)NC1CC1)N1CCN(Cc2ccn(C)c(=O)c2)CC1` (stereo not drawn), for which the cytotoxicity at 10 µM was -5.57%.

As to `c1ccc(-c2nc(CNC3CCCN(c4cccnn4)C3)no2)cc1` (stereo not drawn), the cytotoxicity at 10 µM amounted to 15.9%.

For `CC[C@@]1(O)CCN(C(=O)c2cccc3cc(C)oc23)C[C@H]1O`, the cytotoxicity at 10 µM was 4.62%.

Regarding `CNC(=O)CN1CC[C@H]2CN(C(=O)c3cccc(C)c3)C[C@H]2C1`, the cytotoxicity at 10 µM is -2.45%.

As to `Cc1ccc2nc(C3CCN(CC4CC4)CC3)nn2c1`, the cytotoxicity at 10 µM stood at 0.806%.

As to `CCC(Nc1nnnn1-c1ccccc1)C(=O)NCc1cccs1` (stereo not drawn), the cytotoxicity at 10 µM was -1.12%.

Consider `CC(C)c1nn(C)c(N(C)C)c1CNCc1ccccc1CN(C)C`, for which the cytotoxicity at 10 µM was 1.53%.

For `Cc1cc(=O)n2ncnc2n1CC(O)c1cc(F)ccc1F` (stereo not drawn), the cytotoxicity at 10 µM is 1.7%.

Regarding `O=C(NCC1CC1)C1CCC2(CCN(C(=O)c3cccnc3)CC2)O1` (stereo not drawn), the cytotoxicity at 10 µM came to 3.59%.

With `COc1ccc(C(O)CNC(=O)NCc2csc(C)n2)cc1` (stereo not drawn), the cytotoxicity at 10 µM was -6.12%.

With `CC(C)Cc1cn(C2CCN(C(C)CCn3cccn3)CC2)nn1` (stereo not drawn), the cytotoxicity at 10 µM was -1.8%.

For the compound `CCn1nc(CC(C)C)cc1C(=O)N1CC(N2CCCCC2C)C1` (stereo not drawn), the cytotoxicity at 10 µM was -12.4%.

`Cc1c(C)n(CC(O)CN2CCOCC2)c2c(Cl)cccc12` (stereo not drawn): the cytotoxicity at 10 µM was determined as 0.829%.

For `CC(=O)N1CCN(C(=O)c2sc(-c3ccccc3F)nc2C)CC1`, the cytotoxicity at 10 µM is -3.3%.

For `COc1ccccc1CNC(C)c1ccc2[nH]c(=O)[nH]c2c1` (stereo not drawn), the cytotoxicity at 10 µM is -18%.

`Cn1cc(C(=O)CC2CCCN2C(=O)c2c[nH]c3ccccc23)cn1` (stereo not drawn): the cytotoxicity at 10 µM is -1.39%.

With `Cc1ccc(C#N)c(N2CCC3(CCCN(C4CCOCC4)C3=O)C2)n1` (stereo not drawn), the cytotoxicity at 10 µM is -125%.

Turning to `Cc1cc(C(=O)N2CCCC2Cn2nc(C)cc2C)on1` (stereo not drawn), the cytotoxicity at 10 µM was -8.21%.

Turning to `CC(=O)N(CCc1nc(-c2cc(C(N)=O)oc2C)cs1)C(C)C`, the cytotoxicity at 10 µM turned out to be 0.988%.

In the case of `c1ccc(-c2nc(SCc3nnc(C4CC4)o3)n[nH]2)nc1`, the cytotoxicity at 10 µM is -1.78%.

On to `O=C(CCC1CCCO1)NCCCC(=O)Nc1ccc(Cl)cc1` (stereo not drawn), for which the cytotoxicity at 10 µM is -0.649%.

For `COCC1COCCC12CCN(C(=O)CCc1ccccc1C)CC2` (stereo not drawn), the cytotoxicity at 10 µM was -1.52%.

As to `CC(C)n1ccnc1C1CCCN(c2ncccc2C(N)=O)C1` (stereo not drawn), the cytotoxicity at 10 µM is -9.53%.

For `COCC(=O)N1CCCN(C(=O)C2Cc3ccccc3CN2C)CC1` (stereo not drawn), the cytotoxicity at 10 µM was 4.28%.

In the case of `CCC(CC)c1cc(CNC(=O)N2CCC[C@@H]2CO)on1`, the cytotoxicity at 10 µM was -5.16%.

As for `COCCN(Cc1cccnc1)S(=O)(=O)c1cc(C)ccc1F`, the cytotoxicity at 10 µM was determined as 10.3%.

With `Cc1[nH]c(-c2ccccc2)nc1C(=O)N1CCC(O)(CO)CC1`, the cytotoxicity at 10 µM turned out to be 1.1%.

For the compound `CCOCC1CCN(C(=O)C(c2cccc(F)c2)N(C)C)CC1` (stereo not drawn), the cytotoxicity at 10 µM was -4.57%.

Take `CSCC(CCO)NC(=O)Nc1cc(Br)ccc1C` (stereo not drawn): the cytotoxicity at 10 µM was -11.1%.

As for `COCCOC1CCN(C(C(=O)O)c2ccc(F)c(Cl)c2)CC1` (stereo not drawn), the cytotoxicity at 10 µM worked out at 9.84%.

On to `COCC(=O)NCC1Cn2nnc(-c3ccncc3)c2CO1` (stereo not drawn), for which the cytotoxicity at 10 µM amounted to 8.22%.

Take `Cc1nc(C)n(CC2CCCN(Cc3cccnc3)C2)n1` (stereo not drawn): the cytotoxicity at 10 µM was -18.7%.

Regarding `O=C(c1csc(-c2ncccn2)n1)N1CCCC1Cn1cccn1` (stereo not drawn), the cytotoxicity at 10 µM turned out to be 0.533%.
